Results of several laboratories.
Target: Receptor-interacting serine/threonine-protein kinase 2 (RIPK2, Homo sapiens, UniProt O43353)

Compound	effect on	action	method	concentration	endpoint	value
C=CC(=O)N1CCC([C@@H]2CCNc3c(C(N)=O)c(-c4ccc(Oc5ccccc5)cc4)nn32)CC1	enzyme activity	inhibitor	–	1 µM	inhibition	96%
CCCCC(=O)Nc1ccc(-c2ccc3ncn(CCC)c(=O)c3c2)cn1	binding	–	competition with immobilised ligand	0.5 µM	remaining binding	98%
CO[C@@H]1[C@H](N(C)C(=O)c2ccccc2)C[C@H]2O[C@]1(C)n1c3ccccc3c3c4c(c5c6ccccc6n2c5c31)C(=O)NC4	enzyme activity	inhibitor	–	1 µM	inhibition	0%
Cc1ccc(NC(=O)c2ccnc(C(F)(F)F)c2)cc1-c1cc(OCCO)nc(N2CCOCC2)c1	binding	–	competition with immobilised ligand	1 µM	remaining binding	63%
C#Cc1cc(-c2cc(Nc3nc(N[C@@H](C)c4ccc(F)cn4)ncc3Cl)n[nH]2)ccc1C=O	enzyme activity	inhibitor	–	0.2 µM	inhibition	14.7%
COc1ccc2[nH]c3c4[nH]c5ccc(OC)cc5c4c4c(c3c2c1)C(=O)NC4=O	binding	–	competition with immobilised ligand	1 µM	remaining binding	60%
COc1ccc2oc(-c3ccc4nc(N)oc4c3)c/c(=N\c3ccccc3NC(=O)CCN)c2c1	binding	–	–	1 µM	remaining binding	112%
CC(C)S(=O)(=O)c1ccc2nccc(Nc3ccc4sc(C5CCCC5)nc4c3)c2c1	enzyme activity	inhibitor	–	1 µM	activity vs control	2.5%
